Our source for the Activity and inhibition values is ChEMBL document CHEMBL1221390, “Withaferin A, a cytotoxic steroid from Vassobia breviflora, induces apoptosis in human head and neck squamous cell carcinoma” (J Nat Prod, 2010).

Test [1] is described as follows: Induction of cell cycle arrest in human JMAR cells assessed as accumulation at subG0 phase at 3 uM after 24 hrs by flow cytometry. It is filed as functional. The essentials:
(§1)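 Treated 24 h with 3.0 μM or DMSO vehicle. Cells trypsinized; 1×10⁶ washed in 0.9% NaCl and fixed 30 min at room temperature in cold 70% ethanol/0.9% NaCl. Stained with PI (50 μg/mL in PBS) 30 min, then DNase-free RNase (1 mg/mL) 30 min. Phase distribution (sub-G0, G0/G1, S, G2/M) by flow cytometry.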
Background: In flow cytometry, cells or beads pass a laser one at a time.

Test [2] in a line: Induction of cell cycle arrest in human MDA1986 cells assessed as accumulation at subG0 phase at 3 uM after 24 hrs by flow cytometry. The format is functional. The gist of the method:
as §1

Test [3] is described as follows: Induction of apoptosis in human JHU011 cells assessed as early apoptotic cells at 5 uM after 24 hrs by FITC-conjugated annexin V and propidium iodide staining-based flow cytometry. The format is functional. The essentials:
(§2)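 Cells given 5.0 μM for 24 h, harvested, and co-stained at 1×10⁶ cells/mL with annexin V-FITC and PI. Annexin binding buffer added before flow cytometry. Annexin V only scored as early apoptosis, annexin V+PI as late apoptosis, PI only as necrosis. Triplicate; t-test.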

Test [4] relates to JHU011. Description: Induction of apoptosis in human JHU011 cells assessed as mild increase in late apoptotic cells at 5 uM after 24 hrs by FITC-conjugated annexin V and propidium iodide staining-based flow cytometry. The format is functional, cell-based. The gist of the method: as §2
In test [5] the test system is JHU011. In words: Induction of apoptosis in human JHU011 cells assessed as increase in non-viable necrotic cells at 5 uM after 24 hrs by FITC-conjugated annexin V and propidium iodide staining-based flow cytometry. The format is functional, cell-based. The essentials: as §2
The test system of test [6] is JMAR. Description: Induction of apoptosis in human JMAR cells assessed as increase in early apoptotic cells at 5 uM after 24 hrs by FITC-conjugated annexin V and propidium iodide staining-based flow cytometry. It is filed as functional, cell-based. The gist of the method:
as §2

Test [7] deals with JMAR. In words: Induction of apoptosis in human JMAR cells assessed as increase in late apoptotic cells at 5 uM after 24 hrs by FITC-conjugated annexin V and propidium iodide staining-based flow cytometry. The format is functional, cell-based. The essentials: as §2
Test [8] has as its system JMAR. Description: Induction of apoptosis in human JMAR cells assessed as increase in non-viable necrotic cells at 5 uM after 24 hrs by FITC-conjugated annexin V and propidium iodide staining-based flow cytometry. It is filed as functional, cell-based. The gist of the method: as §2
Test [9] concerns UM-SCC2. Description: Induction of apoptosis in human UM-SCC2 cells assessed as increase in early apoptotic cells at 5 uM after 24 hrs by FITC-conjugated annexin V and propidium iodide staining-based flow cytometry. The format is functional, cell-based. The gist of the method: as §2
Test [10] has as its system UM-SCC2. Description: Induction of apoptosis in human UM-SCC2 cells assessed as increase in late apoptotic cells at 5 uM after 24 hrs by FITC-conjugated annexin V and propidium iodide staining-based flow cytometry. The format is functional, cell-based. The gist of the method:
as §2

Test [11] deals with UM-SCC2. Description: Induction of apoptosis in human UM-SCC2 cells assessed as increase in late non-viable necrotic cells at 5 uM after 24 hrs by FITC-conjugated annexin V and propidium iodide staining-based flow cytometry. The format is functional, cell-based. The gist of the method: as §2
The subject of test [12] is JHU011. In words: Induction of apoptosis in human JHU011 cells assessed as decrease in procaspase-3 level at 1 to 6 uM after 24 hrs by Western blot analysis. It is filed as functional, cell-based. The essentials: (§3)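 Cells exposed to increasing concentrations for 24 h, lysed in NP-40/Tris pH 7.5 buffer with protease inhibitors, NaF and orthovanadate. Equal protein run on SDS-PAGE, transferred to nitrocellulose. Probed overnight at 4 °C for uncleaved caspase 3 (pro-form) and uncleaved/cleaved PARP; HRP secondary 1 h at room temperature.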
(In western blotting, separated proteins are transferred to a membrane and probed.)

Test [13] deals with JHU011. In words: Induction of apoptosis in human JHU011 cells assessed as induction of PRAP cleavage after 24 hrs by Western blot analysis. It is filed as functional, cell-based. The gist of the method:
as §3

The subject of test [14] is JMAR. Description: Induction of apoptosis in human JMAR cells assessed as decrease in procaspase-3 level at 1 to 6 uM after 24 hrs by Western blot analysis. It is filed as functional, cell-based. The gist of the method:
as §3

The subject of test [15] is JMAR. In words: Induction of apoptosis in human JMAR cells assessed as induction of PRAP cleavage after 24 hrs by Western blot analysis. It is filed as functional, cell-based. The essentials: as §3
Test [16] has as its system UM-SCC2. Description: Induction of apoptosis in human UM-SCC2 cells assessed as decrease in procaspase-3 level at 1 to 6 uM after 24 hrs by Western blot analysis. The format is functional, cell-based. The essentials: as §3
Test [17] relates to UM-SCC2. In words: Induction of apoptosis in human UM-SCC2 cells assessed as induction of PRAP cleavage after 24 hrs by Western blot analysis. The format is functional, cell-based. The essentials: as §3
The species entered for test [18] is Homo sapiens. Description: Induction of apoptosis in human MDA1986 cells assessed as decrease in procaspase-3 level at 1 to 6 uM after 24 hrs by Western blot analysis. It is filed as functional, cell-based. The essentials:
as §3

The species named for test [19] is Homo sapiens. In words: Induction of apoptosis in human MDA1986 cells assessed as induction of PRAP cleavage at 1 to 6 uM after 24 hrs by Western blot analysis. It is filed as functional, cell-based. The essentials:
as §3

Test [20] has as its target RAC-alpha serine/threonine-protein kinase (Homo sapiens) (UniProt P31749). Description: Inhibition of Akt phosphorylation in human JHU011 cells after 24 hrs by Western blot analysis. It is filed as cell-based. The essentials:
(§4)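 Increasing concentrations for 24 h. NP-40 lysates (with NaF and orthovanadate) cleared at 14,000 × g, equal protein separated by SDS-PAGE and blotted. Probed for phospho-Akt (Ser473), total Akt, phospho-ERK1/2 and total ERK; β-actin loading control. Primary antibody overnight at 4 °C, HRP secondary 1 h.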

The target is the same in test [21]. Description: Inhibition of Akt phosphorylation in human UM-SCC2 cells after 24 hrs by Western blot analysis. It is filed as cell-based. The gist of the method:
as §4

For test [22] the target is unchanged. In words: Inhibition of Akt phosphorylation in human MDA1986 cells after 24 hrs by Western blot analysis. The format is cell-based. The essentials:
as §4

Test [23] shares this target. Description: Inhibition of Akt phosphorylation in human JMAR cells after 24 hrs by Western blot analysis. The format is cell-based. The essentials: as §4
The target is the same in test [24]. Description: Inhibition of Akt in human MDA1986 cells assessed as highest required for enzyme activity after 24 hrs by Western blot analysis. The format is cell-based. The essentials: as §4

Calls of active or inactive are those of the source. No cut-off for these calls is given here.

Sequence of RAC-alpha serine/threonine-protein kinase (Homo sapiens) (P31749 whole entry): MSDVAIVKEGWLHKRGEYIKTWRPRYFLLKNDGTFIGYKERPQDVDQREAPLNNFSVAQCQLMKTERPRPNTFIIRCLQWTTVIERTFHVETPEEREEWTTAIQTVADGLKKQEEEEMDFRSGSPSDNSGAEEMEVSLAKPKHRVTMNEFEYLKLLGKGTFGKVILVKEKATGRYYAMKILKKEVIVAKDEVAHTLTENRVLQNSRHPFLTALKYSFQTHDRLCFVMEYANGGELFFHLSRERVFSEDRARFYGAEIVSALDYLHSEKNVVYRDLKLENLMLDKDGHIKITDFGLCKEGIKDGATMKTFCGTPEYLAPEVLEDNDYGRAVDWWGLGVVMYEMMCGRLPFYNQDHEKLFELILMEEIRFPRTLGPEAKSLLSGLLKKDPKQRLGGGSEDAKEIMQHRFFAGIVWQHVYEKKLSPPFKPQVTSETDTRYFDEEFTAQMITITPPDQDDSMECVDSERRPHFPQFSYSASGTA

On to `CC1=C(CO)C(=O)O[C@@H]([C@@H](C)[C@H]2CC[C@H]3[C@@H]4C[C@H]5O[C@]56[C@@H](O)C=CC(=O)[C@]6(C)[C@H]4CC[C@]23C)C1` [WITHAFERIN A], for which the Activity was 12% in test [1]; 8% in [2]; 14.8% in [3]; “Dose-dependent effect” in the test on JHU011 [13]; “Dose-dependent effect” in the test on JMAR [15]; “Dose-dependent effect” with UM-SCC2 [17]. Besides, the Activity in test [24] amounted to 2.5 µM. Also, the result in the test with JHU011 [4], in the test on JMAR [6], in the test with JMAR [7], in the test on JMAR [8], with UM-SCC2 [9] and in the test on UM-SCC2 [10] was Active. The outcome with UM-SCC2 [11], in the test with JHU011 [12], in the test with JMAR [14], in the test with UM-SCC2 [16], in the test filed under Homo sapiens [18] and in the test filed under Homo sapiens [19] was Active. For the same compound, in the test on JHU011 [5], the outcome was inactive. The inhibition result in [20], in test [21], in test [22] and in test [23] was “Dose-dependent effect” each time.
